38 compounds from paper PMC3929235 (Bioorganic & medicinal chemistry letters, 2013) can be followed below.

One may read the clearance as a measure of how efficiently the substance is removed, as volume per time.

In one data set the target is human α3β2 AChRs (Homo sapiens, UniProt P17787+P32297). The data set can be described thus: Counter-screen against α3β2 nAChR. Type of data set: cell-based. An outline of the steps: (§1)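 HEK tsA201 cells stably expressing the human receptor, kept in high-glucose DMEM with 10% FBS at 37 °C. Seeded on poly-D-lysine wells (150,000/well α4β2, α3β2; 200,000/well α3β2α5), then held at 29 °C for 20 h to raise expression. Membrane-potential dye fluorometry. Test compound serial dilutions added 15 min before nicotine. Response enhancement over nicotine alone, 3–4 wells per point, Hill fit; efficacy relative to reference PAM.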
Background: The purpose of a counterscreen is to sort out artefacts and off-target activity.

The next data set concerns the target human α4β2α5 AChRs (Homo sapiens, UniProt P17787+P30532+P43681). The data set can be described thus: FLEXstation membrane potential assay, PAM of nicotine response at α4β2α5. Format: cell-based. The note with it: for activation at 1 µM: read-out: PAM(Y or N).
The target in the next data set is human α4β2 AChRs (Homo sapiens, UniProt P17787+P43681). The data set can be described thus: FLEXstation membrane potential assay at α4β2. Format: cell-based. The method in brief:
as §1

Another data set deals with human α3β4 AChRs (Homo sapiens, UniProt P30926+P32297). The data set can be described thus: Counter-screen against α3β4 nAChR. Format: cell-based. An outline of the steps: (§2)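 Membrane-potential fluorometry on HEK tsA201 cells stably expressing human receptor, cultured in high-glucose DMEM with 10% FBS, 37 °C, 5% CO2. Poly-D-lysine-coated wells seeded at 150,000 (α3β4) or 200,000 (α3β4α5) cells. Serial dilutions of test compound applied 15 min before nicotine, injected during recording. Points averaged from 3–4 wells; Hill equation fitted to enhancement relative to nicotine-evoked signal.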

The target of a further data set is human α3β4α5 AChRs (Homo sapiens, UniProt P30532+P30926+P32297). Nature of the data set: Counter-screen against α3β4α5 nAChR. Format: cell-based. The method in brief:
as §2

Another data set deals with human α3β2α5 AChRs (Homo sapiens, UniProt P17787+P30532+P32297). The data set can be described thus: Counter-screen against α3β2α5 nAChR. Type of data set: cell-based. An outline of the steps:
as §1

The nature of the next data set: Pharmacokinetics in mice. Type of data set: in vivo.

Sequence of human α4β2α5 AChRs (P43681 29-627 limits assumed): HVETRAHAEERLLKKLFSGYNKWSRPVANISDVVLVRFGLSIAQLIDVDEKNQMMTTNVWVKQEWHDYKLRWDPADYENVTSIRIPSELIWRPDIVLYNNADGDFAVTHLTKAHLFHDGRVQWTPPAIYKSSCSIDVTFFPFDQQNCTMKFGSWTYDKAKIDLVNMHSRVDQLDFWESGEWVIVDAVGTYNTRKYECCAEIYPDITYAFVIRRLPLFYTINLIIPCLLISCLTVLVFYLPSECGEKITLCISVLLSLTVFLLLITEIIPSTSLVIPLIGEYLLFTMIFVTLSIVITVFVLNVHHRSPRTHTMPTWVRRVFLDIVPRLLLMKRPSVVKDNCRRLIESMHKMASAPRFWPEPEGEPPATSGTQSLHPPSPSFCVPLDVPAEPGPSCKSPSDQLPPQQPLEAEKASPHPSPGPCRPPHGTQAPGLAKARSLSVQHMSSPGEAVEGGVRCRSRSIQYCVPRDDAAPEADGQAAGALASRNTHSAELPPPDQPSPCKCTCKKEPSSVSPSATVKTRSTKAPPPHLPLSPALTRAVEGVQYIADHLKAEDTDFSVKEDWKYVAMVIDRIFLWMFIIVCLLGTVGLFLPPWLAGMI
Sequence of human α4β2α5 AChRs (P17787 26-502): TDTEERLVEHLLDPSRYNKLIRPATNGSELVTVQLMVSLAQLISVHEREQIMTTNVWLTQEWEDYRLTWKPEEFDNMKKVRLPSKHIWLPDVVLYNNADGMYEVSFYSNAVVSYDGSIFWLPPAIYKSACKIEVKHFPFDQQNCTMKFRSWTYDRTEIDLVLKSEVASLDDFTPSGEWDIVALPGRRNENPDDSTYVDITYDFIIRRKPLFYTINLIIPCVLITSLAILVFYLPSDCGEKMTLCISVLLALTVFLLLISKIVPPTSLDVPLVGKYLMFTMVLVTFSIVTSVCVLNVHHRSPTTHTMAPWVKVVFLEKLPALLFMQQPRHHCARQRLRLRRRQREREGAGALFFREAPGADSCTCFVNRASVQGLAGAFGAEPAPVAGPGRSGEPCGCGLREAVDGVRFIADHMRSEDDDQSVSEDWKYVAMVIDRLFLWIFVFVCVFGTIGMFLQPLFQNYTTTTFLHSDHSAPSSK
Sequence of human α4β2α5 AChRs (P30532 23-468): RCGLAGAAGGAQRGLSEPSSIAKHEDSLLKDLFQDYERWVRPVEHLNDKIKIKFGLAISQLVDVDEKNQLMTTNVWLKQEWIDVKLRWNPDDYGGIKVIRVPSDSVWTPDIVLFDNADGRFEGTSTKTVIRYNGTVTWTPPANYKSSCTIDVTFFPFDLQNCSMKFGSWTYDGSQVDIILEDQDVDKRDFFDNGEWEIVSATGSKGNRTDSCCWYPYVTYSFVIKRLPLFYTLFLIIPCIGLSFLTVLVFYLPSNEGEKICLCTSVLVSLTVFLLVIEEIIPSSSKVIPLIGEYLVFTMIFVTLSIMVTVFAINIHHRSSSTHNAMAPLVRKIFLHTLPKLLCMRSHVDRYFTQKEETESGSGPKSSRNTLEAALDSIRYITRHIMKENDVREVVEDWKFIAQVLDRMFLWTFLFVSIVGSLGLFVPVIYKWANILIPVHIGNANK
Sequence of human α4β2 AChRs (P43681 29-627 limits assumed): as the sequence (P43681 29-627 limits assumed) above
Sequence of human α4β2 AChRs (P17787 26-502): as the sequence (P17787 26-502) above
Sequence of human α3β4α5 AChRs (P32297 32-505): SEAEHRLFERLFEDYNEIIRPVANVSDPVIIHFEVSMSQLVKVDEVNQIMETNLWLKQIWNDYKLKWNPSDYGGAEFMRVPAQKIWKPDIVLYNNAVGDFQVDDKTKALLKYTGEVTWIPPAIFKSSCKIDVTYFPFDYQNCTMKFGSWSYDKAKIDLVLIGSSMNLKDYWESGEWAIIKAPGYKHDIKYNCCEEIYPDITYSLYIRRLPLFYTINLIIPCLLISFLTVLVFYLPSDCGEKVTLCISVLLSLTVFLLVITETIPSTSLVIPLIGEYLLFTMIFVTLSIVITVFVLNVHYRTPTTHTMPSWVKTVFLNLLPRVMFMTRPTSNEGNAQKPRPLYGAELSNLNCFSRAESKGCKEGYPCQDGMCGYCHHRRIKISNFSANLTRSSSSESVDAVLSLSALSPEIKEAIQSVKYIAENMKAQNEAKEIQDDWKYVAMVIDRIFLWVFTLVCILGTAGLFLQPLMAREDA
Sequence of human α3β4α5 AChRs (P30926 22-498): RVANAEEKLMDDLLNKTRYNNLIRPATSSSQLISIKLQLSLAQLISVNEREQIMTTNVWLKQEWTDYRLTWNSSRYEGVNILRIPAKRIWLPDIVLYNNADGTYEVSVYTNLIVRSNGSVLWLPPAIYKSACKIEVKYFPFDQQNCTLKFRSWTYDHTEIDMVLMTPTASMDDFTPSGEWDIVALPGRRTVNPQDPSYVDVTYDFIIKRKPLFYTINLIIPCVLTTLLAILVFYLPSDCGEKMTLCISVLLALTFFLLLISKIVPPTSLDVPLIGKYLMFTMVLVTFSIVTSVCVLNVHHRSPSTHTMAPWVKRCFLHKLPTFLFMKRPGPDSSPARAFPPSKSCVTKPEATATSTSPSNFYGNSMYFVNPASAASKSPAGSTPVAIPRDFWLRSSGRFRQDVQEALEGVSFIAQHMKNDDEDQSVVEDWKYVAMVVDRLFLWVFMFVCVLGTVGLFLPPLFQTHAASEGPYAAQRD
Sequence of human α3β4α5 AChRs (P30532 23-468): as the sequence (P30532 23-468) above
Sequence of human α3β2α5 AChRs (P32297 32-505): as the sequence (P32297 32-505) above
Sequence of human α3β2α5 AChRs (P17787 26-502): as the sequence (P17787 26-502) above
Sequence of human α3β2α5 AChRs (P30532 23-468): as the sequence (P30532 23-468) above
Sequence of human α3β2 AChRs (P32297 32-505): as the sequence (P32297 32-505) above
Sequence of human α3β2 AChRs (P17787 26-502): as the sequence (P17787 26-502) above
Sequence of human α3β4 AChRs (P32297 32-505): as the sequence (P32297 32-505) above
Sequence of human α3β4 AChRs (P30926 22-498): as the sequence (P30926 22-498) above

In the case of `N#Cc1cccc(-c2nc(-c3cccnc3)no2)c1` [Compound 1a, 3-(3-(pyridin-3-yl)-1,2,4-oxadiazol-5-yl)benzonitrile, reference compound], at human α3β2 AChRs, the “activity against α3β2” value was “no activity”. Further, the Emax on human α4β2α5 AChRs (Maximum efficacy relative to NS9283) is reported as 1. For the same compound, the “agonist activity at α4β2” value on human α4β2 AChRs (without orthosteric agonist) is listed as “no agonist activity”. Moreover, the “activity against α3β4” value on human α3β4 AChRs is given as “no activity”. In addition, the “activity against α3β4α5” value on human α3β4α5 AChRs is “no activity”. Moreover, the “activity against α3β2α5” value at human α3β2α5 AChRs was “no activity”.
Consider `N#Cc1cccc(-c2nc(-c3ccccc3)no2)c1` [Compound 1b], for which the activation at 1 µM at human α4β2α5 AChRs is < 50%.
In the case of `N#Cc1cccc(-c2nc(-c3ccccn3)no2)c1` [Compound 1c], the activation at 1 µM at human α4β2α5 AChRs is < 50%.
In the case of `N#Cc1cccc(-c2nc(-c3ccncc3)no2)c1` [Compound 1d], the activation at 1 µM on human α4β2α5 AChRs is < 50%.
Still for that read-out and setting: with `C[n+]1cccc(-c2noc(-c3cccc(C#N)c3)n2)c1` [Compound 1e] the figure was < 50%; with `c1ccc(-c2nc(-c3cccnc3)no2)cc1` [Compound 4a], < 50%; with `Clc1ccccc1-c1nc(-c2cccnc2)no1` [Compound 4b], < 50%.
The same measure, in the same setting: the value for `Clc1ccc(-c2nc(-c3cccnc3)no2)cc1` [Compound 4c] was < 50%; that for `Fc1cccc(-c2nc(-c3cccnc3)no2)c1` [Compound 4d] was < 50%; that for `Fc1cccc(-c2nc(-c3cccnc3)no2)c1F` [Compound 4e] was < 50%.
Still for that read-out and setting: the value for `O=[N+]([O-])c1ccccc1-c1nc(-c2cccnc2)no1` [Compound 4g] was < 50%; that for `FC(F)(F)c1cccc(-c2nc(-c3cccnc3)no2)c1` [Compound 4j] was < 50%.
As for `FC(F)(F)Oc1cccc(-c2nc(-c3cccnc3)no2)c1` [Compound 4k], at human α4β2α5 AChRs, the activation at 1 µM is < 50%.
Still for that read-out and setting: the value for `COc1cccc(-c2nc(-c3cccnc3)no2)c1` [Compound 4l] was < 50%.
Turning to `N#Cc1cccc(-n2ccc(-c3cccnc3)n2)c1` [Compound 5a], the activation at 1 µM at human α4β2α5 AChRs was < 50%.
On the same count and under the same terms, the value for `N#Cc1cccc(-n2cc(-c3cccnc3)cn2)c1` [Compound 5b] was < 50%.
With `N#Cc1cccc(-c2ccn(-c3cccnc3)n2)c1` [Compound 5c], on human α4β2α5 AChRs, the activation at 1 µM is < 50%.
The same measure, in the same setting: the value for `N#Cc1cccc(-c2cn(-c3cccnc3)cn2)c1` [Compound 5d] was < 50%.
As to `N#Cc1cccc(-n2cnc(-c3cccnc3)c2)c1` [Compound 5e], the activation at 1 µM at human α4β2α5 AChRs is < 50%.
As for `N#Cc1cccc(-c2ncn(-c3cccnc3)n2)c1` [Compound 5f], at human α4β2α5 AChRs, the activation at 1 µM was < 50%.
Same read-out and setting: with `N#Cc1cccc(-n2cc(-c3cccnc3)nn2)c1` [Compound 5j] the figure was < 50%.
Turning to `N#Cc1cccc(-n2nnc(-c3cccnc3)n2)c1` [Compound 5k, 3-(5-(pyridin-3-yl)-2H-tetrazol-2-yl)benzonitrile], the “activity against α3β2” value on human α3β2 AChRs is “no activity”. In the data set “Pharmacokinetics in mice” (mice), the “clearance (in words)” value was “moderate clearance” and the “oral exposure (in words)” value was “very good oral exposure”. In “Pharmacokinetics in mice” (mouse, in vivo, intravenous, 1 mg/kg), this compound yielded a clearance of 46 mL/min/kg. Moreover, at human α4β2 AChRs (compared with α4β2α5), the “PAM potency on α4β2 (in words)” value was “equally potent”. Further, on human α3β4 AChRs, the “activity against α3β4” value is given as “no activity”. Besides, on human α3β4α5 AChRs, the “activity against α3β4α5” value is “no activity”. Further, the “activity against α3β2α5” value on human α3β2α5 AChRs is given as “no activity”.
For `C[n+]1cccc(-c2nnn(-c3cccc(C#N)c3)n2)c1` [Compound 11a], the activation at 1 µM at human α4β2α5 AChRs was < 50%.
Still for that read-out and setting: with `N#Cc1cccc(-n2nnc(-c3ccccc3)n2)c1` [Compound 11b] the figure was < 50%; with `N#Cc1cccc(-n2nnc(-c3ccncc3)n2)c1` [Compound 11c], < 50%; with `N#Cc1cccc(-n2nnc(-c3ccccn3)n2)c1` [Compound 11d], < 50%.
Still for that read-out and setting: the value for `N#Cc1cccc(-n2nnc(-c3ccc(Cl)nc3)n2)c1` [Compound 11e] was < 50%.
Same read-out and setting: the value for `N#Cc1cccc(-n2nnc(-c3cccnc3Cl)n2)c1` [Compound 11f] was < 50%.
Regarding `N#Cc1cccc(-n2nnc(-c3cncc(Cl)c3)n2)c1` [Compound 11g], the activation at 1 µM on human α4β2α5 AChRs was < 50%.
The same measure, in the same setting: with `N#Cc1cccc(-n2nnc(-c3cnccc3Cl)n2)c1` [Compound 11h] the figure was < 50%.
Consider `Fc1ccc(-n2nnc(-c3cccnc3)n2)c(F)c1` [Compound 12a], for which the activation at 1 µM on human α4β2α5 AChRs is < 50%.
Same read-out and setting: with `COc1ccc(OC)c(-n2nnc(-c3cccnc3)n2)c1` [Compound 12b] the figure was < 50%; with `Clc1cc(Cl)cc(-n2nnc(-c3cccnc3)n2)c1` [Compound 12c], < 50%.
With `COc1cc(OC)cc(-n2nnc(-c3cccnc3)n2)c1` [Compound 12d], the activation at 1 µM on human α4β2α5 AChRs was < 50%.
Still for that read-out and setting: the value for `NC(=O)c1cccc(-n2nnc(-c3cccnc3)n2)c1` [Compound 12e] was < 50%; that for `Cc1ccc(-n2nnc(-c3cccnc3)n2)cc1C#N` [Compound 12g] was < 50%.
Same read-out and setting: the value for `Clc1ccccc1-n1nnc(-c2cccnc2)n1` [Compound 12i] was < 50%; that for `Brc1cccc(-n2nnc(-c3cccnc3)n2)c1` [Compound 12j] was < 50%.
